High-throughput results from PubChem.
Most compounds without a hit are left out; they make up all but 2.3% or so of the library.
TRPC4 PAM = allosterically enhances the mouse TRPC4 cation channel | Q9QUQ5 | HEK293 TRPC4beta/mu-opioid, DAMGO EC20, Fluo-4 Ca2+ flux; hits give high values | B-score at 10 µM | 310,000 compounds, 0.42% hits;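 active means B-score of calcium response area above 5 SD of library B-scores, with initial fluorescence ratio within 5 SD of library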;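 further: B-score of integrated fluorescence ratio over time as area under calcium response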
Target sequence (Q9QUQ5 whole entry, looked up): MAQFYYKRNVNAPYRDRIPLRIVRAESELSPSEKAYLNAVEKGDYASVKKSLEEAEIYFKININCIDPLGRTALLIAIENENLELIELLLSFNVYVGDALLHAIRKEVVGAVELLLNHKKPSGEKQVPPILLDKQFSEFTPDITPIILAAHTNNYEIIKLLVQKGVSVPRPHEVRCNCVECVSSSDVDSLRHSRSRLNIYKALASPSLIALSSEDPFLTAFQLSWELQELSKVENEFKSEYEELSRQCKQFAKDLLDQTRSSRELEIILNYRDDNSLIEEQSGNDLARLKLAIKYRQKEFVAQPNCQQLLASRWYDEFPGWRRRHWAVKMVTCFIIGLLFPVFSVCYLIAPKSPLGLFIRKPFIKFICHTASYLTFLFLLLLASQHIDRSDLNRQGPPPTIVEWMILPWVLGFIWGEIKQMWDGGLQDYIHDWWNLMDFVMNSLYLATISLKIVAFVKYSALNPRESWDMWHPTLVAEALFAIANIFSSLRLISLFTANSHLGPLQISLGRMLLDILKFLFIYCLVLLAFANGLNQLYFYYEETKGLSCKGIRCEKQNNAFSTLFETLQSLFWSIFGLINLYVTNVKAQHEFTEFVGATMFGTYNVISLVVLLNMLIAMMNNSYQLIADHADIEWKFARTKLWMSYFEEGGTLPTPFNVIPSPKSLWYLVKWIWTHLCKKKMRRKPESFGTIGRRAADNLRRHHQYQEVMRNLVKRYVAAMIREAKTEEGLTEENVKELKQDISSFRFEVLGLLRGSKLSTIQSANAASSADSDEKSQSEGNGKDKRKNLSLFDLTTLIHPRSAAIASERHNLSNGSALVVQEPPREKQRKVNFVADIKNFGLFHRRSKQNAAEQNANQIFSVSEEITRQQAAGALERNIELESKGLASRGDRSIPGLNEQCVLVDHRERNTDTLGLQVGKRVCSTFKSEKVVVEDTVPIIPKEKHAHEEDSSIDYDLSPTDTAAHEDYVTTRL
TRPC4 block = inhibitors of mouse TRPC4 channel. Q9QUQ5. AID 2247. HEK293 TRPC4beta/mu-opioid, DAMGO-evoked Fluo4 calcium flux; hits give low values. B-score at 10 µM. 300,000 compounds, 0.39% hits;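 active means B-score over 3 SD under the library average, no early fluorescence shift, positive overall ratio signal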
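System: stable TRPC4beta/mu-opioid receptor HEK293 cells; Dosing: single-point compound dosing; Measured by: Fluo4 Ca2+ flux fluorescence; Read-out basis: per-well B score of integrated baseline-normalized Fluo4 ratio.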
TRPC6 activator = mouse TRPC6 channel activation; Q61143; B-score at 10 µM; HEK293-TRPC6 membrane potential dye fluorescence; hits give high values; 310,000 compounds, 0.13% hits;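 active means B-score of the integrated fluorescence ratio above library mean plus 3 SD, and starting fluorescence ratio within library mean plus 5 SD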;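 further: higher score means more depolarization so channel activation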
TRPC6 inhibitor = mouse TRPC6 channel inhibition | Q61143 | HEK293-TRPC6, membrane potential dye, ACh-evoked depolarization; hits give low values | B-score at 10 µM | 310,000 compounds, 1.1% hits | AID 2553;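 active means B-score under library mean minus 3 SD, initial fluorescence not abnormally high, positive integrated signal ratio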;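 further: B-score derived from integrated fluorescence ratio over the kinetic read; more negative B-score means stronger inhibition of depolarization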
TRPC4 act = opens the mouse TRPC4 cation channel; HEK293 TRPC4beta/mu-opioid, Fluo4 calcium fluorescence; hits give high values; B-score at 10 µM; 310,000 compounds, 0.49% hits;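 active means B-score above 5 SD of library B-scores, and initial fluorescence ratio not above library mean plus 5 SD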;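 further: positive B-score marks a calcium rise read as TRPC4 activation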
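Technique: kinetic Fluo4 calcium fluorescence; Test system: TRPC4beta and mu-opioid receptor HEK293 stable cells; Measure: B-scored integrated calcium fluorescence ratio; Benchmarks: low control buffer alone, high control maximal DAMGO; Schedule: 45 min room-temperature Fluo4 loading, 110 s read.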
* = called active by the depositor; i = inactive; . = no result given.

SMILES	TRPC4 PAM	TRPC4 block	TRPC6 activator	TRPC6 inhibitor	TRPC4 act
Cc1ccc(NC(=O)N2CCCC2C(=O)NCCc2ccccc2)cc1 (stereo not drawn)	i	-6*	i	i	i
CN1CCN(C(=O)C23CC4CC(C)(CC(C)(C4)C2)C3)CC1	i	-6*	i	i	i
COc1cccc(NC(=S)N2CCCN(Cc3ccc(F)cc3)C2)c1	i	i	i	i	45*
CC(C)(C)NC(=O)C(c1ccc(O)cc1)N(Cc1ccco1)C(=O)CCC(=O)Nc1ccccn1 (stereo not drawn)	i	i	i	i	i
COc1ccc(C(CNc2ncnc3sc(C)c(C)c23)N(C)C)cc1 (stereo not drawn)	i	i	i	i	236*
O=C(c1ccc(-c2ccccc2Cl)o1)N1CCN(S(=O)(=O)c2cccs2)CC1	i	i	i	i	i
Cn1c(=O)[nH]c(=O)c2c1nc(N1CCN(Cc3ccccc3)CC1)n2CCCc1ccccc1	i	i	i	i	i
Clc1cccc(OCCOCCN2CCNCC2)c1Cl	i	i	i	i	44*
Cn1c(-c2cccc3ccccc23)n[nH]c1=S	i	i	i	i	102*
COc1ccc(OC)c(Nc2cc(-c3ccccc3)nc(N)n2)c1	i	-7*	i	-5.4*	i
CC(C)(C)n1nnnc1C(c1ccncc1)N(Cc1ccccc1)Cc1ccco1 (stereo not drawn)	10*	i	i	i	i
C=CCc1c(Cl)nc(C)nc1NCc1ccccc1	i	i	i	i	i
CCn1c(N2CCN(S(=O)(=O)c3ccccc3C(F)(F)F)CC2)nc2ccccc21	i	i	i	i	119*
COc1ccc(C(CNc2ccc(C(F)(F)F)cn2)N(C)C)cc1OC (stereo not drawn)	i	-6*	i	i	i
Cn1nc(C(F)(F)F)c2cc(C(=O)Nc3ccc(C(F)(F)F)cc3)sc21	i	i	i	i	i
O=C(Nc1ccc2c(c1)OCO2)c1cnn2cccnc12	50*	i	i	i	i
Cn1c(=O)c2c(nc(CN3CCc4ccccc4C3)n2Cc2ccc(F)cc2)n(C)c1=O	23*	i	i	i	i
COc1ccc(N2CCN(c3cc(C)c4cccc(C)c4n3)CC2)cc1	i	i	i	i	i
COc1ccc(NC(=O)c2cccc(N3C(=O)C4CC=C(C)CC4C3=O)c2)c(OC)c1 (stereo not drawn)	i	-6*	i	i	i
COc1ccccc1C1CCN(c2cc(O)ccc2[N+](=O)[O-])CC1	13*	-5*	i	i	i
CC(C)(C)C(=O)NC(=S)NNC(=O)c1sc2ccccc2c1Cl	i	i	i	i	256*
Cc1ccc(C)c(CSc2nnc(CCN)o2)c1	i	i	i	i	81*
CN(CCCC(=O)NC1CC(C)(C)NC(C)(C)C1)S(=O)(=O)c1ccc([N+](=O)[O-])cc1	i	i	i	i	i
CCCCN(CC)CCNC(=O)c1cc2c(C)nc3ccccc3c2o1	i	i	i	i	138*
Nc1c2c(nc3ccc(Br)cc13)N(C1CCCCC1)CC2	i	i	18*	-7.4*	i
SMILES	TRPC4 PAM	TRPC4 block	TRPC6 activator	TRPC6 inhibitor	TRPC4 act
COc1ccc(C(=O)C2CCCN(Cc3ccc(Sc4nncn4C)o3)C2)cc1F (stereo not drawn)	i	i	i	i	131*
CC1=C(C#N)c2nc(N)c(C#N)c(C)c2/C1=C\c1ccc(C)cc1	i	i	i	-6.4*	i
CNC[C@H](O)c1cccc(O)c1	i	i	i	i	52*
CC(C)(C)OC(=O)N1CCC2(CC1)Oc1ccc(Cl)cc1C(=O)C21CC(c2ccc(Cl)cc2)=NO1 (stereo not drawn)	i	i	i	i	i
CCCN(CCC)CCCNC(=O)c1ccc2c(c1)N(CC)C(=O)c1ccccc1S2=O (stereo not drawn)	i	i	i	i	66*
COc1ccc(C(=O)NCC(c2ccco2)N2CCc3ccccc32)c(OC)c1 (stereo not drawn)	10*	i	i	i	i
c1ccc(Cn2nnnc2C(c2cccnc2)N2CCN(C3CCCCC3)CC2)cc1 (stereo not drawn)	i	i	i	i	103*
Cc1ccc2ccccc2[n+]1CCCS(=O)(=O)[O-]	i	i	i	i	i
N/C(=N\OC(=O)COc1ccc2ccccc2c1Br)c1ccncc1	i	i	i	-5*	i
Cc1ccnc(NS(=O)(=O)c2ccc(CC(C)C)cc2)c1	13*	i	i	i	i
COC(=O)c1ccccc1OCCCN(C)C	11*	i	i	i	i
CCCCN1C(=O)/C(=C2\SC(N3CCCCC3)=NC2=O)c2ccccc21	i	i	i	i	i
Cc1ccc(NC2Sc3ccccc3NC2=O)cc1 (stereo not drawn)	i	i	i	i	i
CC(C)CN(C(=O)CC1CCCC1)c1c(N)n(Cc2ccccc2)c(=O)[nH]c1=O	i	i	i	i	i
Cn1c(=O)c2c(nc(SCc3cccnc3)n2Cc2ccc(F)cc2)n(C)c1=O	i	-5*	i	i	i
COc1ccc(CNCCc2ccc(Cl)cc2)cc1OCc1ccccc1	i	i	i	i	47*
Cc1ccc(NC(=O)CSc2nc3ccccc3c(=O)n2CCCC(=O)N2CCCC2)cc1	i	i	i	i	i
CCCOC1CCCN(C(=O)c2ccc(OC)c(OC3CCN(C(C)C)CC3)c2)C1 (stereo not drawn)	i	i	i	i	i
CCOc1ccc(CSC(=N)N)cc1[N+](=O)[O-]	i	i	i	i	77*
CCN(C(=O)c1ccc2c(SCC(=O)O)c3c(nc2c1)CCC3)c1cc(Cl)ccc1OC	i	i	i	i	i
CC(=O)N(c1ccc(Cl)cc1)c1c[nH]c2ccccc12	i	-6*	i	i	i
O=c1c(Cl)c(NCC2CCCO2)cnn1C12CC3CC(CC(C3)C1)C2 (stereo not drawn)	i	i	i	i	i
